Assay results reported in ChEMBL document CHEMBL1132592, “Synthesis of novel 2-benzothiopyran and 3-benzothiepin derivatives and their stimulatory effect on bone formation” (J Med Chem, 1999).

The compounds below were run against T1, Alkaline phosphatase, tissue-nonspecific isozyme (Rattus norvegicus) (UniProt P08289) (assay: Effect on alkaline phosphatase activity compared to control in culture of rat bone marrow stromal cells, 10E-5 M concentration).
T1 sequence (whole entry): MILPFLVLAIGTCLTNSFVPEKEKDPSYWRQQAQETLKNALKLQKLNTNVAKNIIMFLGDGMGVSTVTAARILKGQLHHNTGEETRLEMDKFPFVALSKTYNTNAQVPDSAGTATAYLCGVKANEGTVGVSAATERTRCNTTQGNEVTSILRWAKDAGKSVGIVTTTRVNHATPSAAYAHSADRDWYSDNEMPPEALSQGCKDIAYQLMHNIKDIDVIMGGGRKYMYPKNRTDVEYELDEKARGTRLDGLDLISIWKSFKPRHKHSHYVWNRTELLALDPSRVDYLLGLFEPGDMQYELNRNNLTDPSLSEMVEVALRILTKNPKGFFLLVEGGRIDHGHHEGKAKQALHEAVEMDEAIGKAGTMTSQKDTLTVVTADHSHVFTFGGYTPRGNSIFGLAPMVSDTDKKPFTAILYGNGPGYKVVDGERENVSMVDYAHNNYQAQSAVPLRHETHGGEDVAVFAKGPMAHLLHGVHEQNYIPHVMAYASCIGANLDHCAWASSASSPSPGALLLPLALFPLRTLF
Type: tissue-based
Outline: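 Rat femoral marrow stromal cells subcultured at 4 × 10^4 cells/well in α-MEM with 15% FBS, ascorbate, 10 mM β-glycerophosphate and 10^-7 M dexamethasone. Compound added day 1 to day 10-14, medium refreshed every other day. Lysate ALP (Lowry method) given as fold of control; n = 5–10; Student's t-test.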

ALP activity	SMILES
2.2	CCOP(=O)(OCC)c1ccc(NC(=O)[C@H]2Cc3cc(C)c(C)cc3C(=O)CS2)cc1
2.8	COc1cc2c(cc1OC)C(=O)CS[C@@H](C(=O)Nc1ccc(CP3(=O)OCCCCO3)cc1)C2
1.9	CCOP(=O)(CCc1ccc(NC(=O)[C@H]2Cc3cc4c(cc3C(=O)[C@H](C)S2)OCO4)cc1)OCC
1.3	Cc1cc2c(cc1C)[C@H](C(=O)Nc1cccnc1)SCC2=O
1.7	Cc1ccc(NC(=O)[C@@H]2SCC(=O)c3cc(C4CCCCC4)ccc32)cc1
1.2	CCOP(=O)(Cc1ccc(NC(=O)[C@@H]2SCC(=O)c3cc4c(cc32)OCO4)cc1)OCC
1.2	CCOP(=O)(Cc1ccc(NC(=O)[C@@H]2S[C@@H](C)C(=O)c3cc4c(cc32)OCO4)cc1)OCC
3.9	CC(C)OP(=O)(Cc1ccc(NC(=O)[C@H]2Cc3cc4c(cc3C(=O)[C@H](C)S2)OCO4)cc1)OC(C)C
1.6	CC(C)Oc1ccc2c(=O)c(-c3ccccc3)coc2c1
1.2	CCOP(=O)(Cc1ccc(NC(=O)[C@H]2Cc3ccc(C)cc3C(=O)[C@H](c3ccccc3)S2)cc1)OCC
1.3	COc1cc2c(cc1OC)[C@H](C(=O)Nc1ccc(Cl)cc1)SCC2=O
3	CC1COP(=O)(Cc2ccc(NC(=O)[C@H]3Cc4cc5c(cc4C(=O)[C@H](C)S3)OCO5)cc2)OC1 (stereo not given in full)
1.5	CCOP(=O)(Cc1ccc(NC(=O)[C@@H]2SCC(=O)c3cc(C)c(C)cc32)cc1)OCC
1.1	CCOP(=O)(Cc1ccc(NC(=O)[C@H]2Cc3ccc(Cl)cc3C(=O)CS2)cc1)OCC
1.8	CCOP(=O)(Cc1cccc(NC(=O)[C@H]2Cc3cc4c(cc3C(=O)[C@H](C)S2)OCO4)c1)OCC
7.2	COP(=O)(Cc1ccc(NC(=O)[C@H]2Cc3cc4c(cc3C(=O)[C@H](C)S2)OCO4)cc1)OC
1.3	Cc1cc2c(cc1C)[C@H](C(=O)Nc1cnccn1)SCC2=O
2.7	COc1cc2c(cc1OC)C(=O)CS[C@@H](C(=O)Nc1ccc(CP3(=O)OCC(C)CO3)cc1)C2 (stereo not given in full)

ALP activity	SMILES
2.9	CCOP(=O)(Cc1ccc(NC(=O)[C@H]2Cc3cc4c(cc3C(=O)CS2)OCO4)cc1)OCC
1.1	CCOP(=O)(Cc1ccc(NC(=O)[C@H]2Cc3ccc(C)cc3C(=O)CS2)cc1)OCC
2.3	CCOc1ccc(OCC)c(NC(=O)[C@@H]2SCC(=O)c3cc(C4CCCCC4)ccc32)c1
1.1	CCOP(=O)(OCC)c1ccc(NC(=O)[C@@H]2SCC(=O)c3cc4c(cc32)CCC4)cc1
2.6	CCOP(=O)(OCC)c1ccc(NC(=O)[C@H]2Cc3cc(OC)c(OC)cc3C(=O)CS2)cc1
1.2	CCOP(=O)(Cc1ccc(NC(=O)[C@H]2Cc3cc4c(cc3C(=O)CS2)OCCO4)cc1)OCC
1.8	CCOP(=O)(OCC)c1ccc(NC(=O)[C@H]2Cc3cc4c(cc3C(=O)[C@H](C)S2)OCO4)cc1
3.3	CCOP(=O)(Cc1ccc(NC(=O)[C@H]2Cc3cc4c(cc3C(=O)[C@H](C(C)C)S2)OCO4)cc1)OCC
1.3	O=C1CS[C@@H](C(=O)Nc2ccc(Cl)cc2)c2cc3c(cc21)CCC3
1.5	CCOP(=O)(Cc1ccc(NC(=O)[C@H]2Cc3cc(OC)c(OC)cc3C(=O)[C@H](CC)S2)cc1)OCC
2.4	CCOP(=O)(Cc1ccc(NC(=O)[C@@H]2SCC(=O)c3cc(C4CCCCC4)ccc32)cc1)OCC
2	O=C1CS[C@@H](C(=O)Nc2ccc(Cl)cc2)c2ccc(C3CCCCC3)cc21
2.5	CCOP(=O)(Cc1ccc(NC(=O)[C@@H]2SCC(=O)c3cc(OC)c(OC)cc32)cc1)OCC
1.4	CCOP(=O)(Cc1ccc(NC(=O)[C@H]2Cc3cc(OC)c(OC)cc3C(=O)[C@H](C(C)C)S2)cc1)OCC
1.1	CCOP(=O)(CCNC(=O)[C@H]1Cc2cc3c(cc2C(=O)[C@H](C)S1)OCO3)OCC
2	CCOP(=O)(Cc1ccc(NC(=O)[C@@H]2SCC(=O)c3cc(CC4CCCCC4)ccc32)cc1)OCC
4.6	CCOP(=O)(Cc1ccc(NC(=O)[C@H]2Cc3cc4c(cc3C(=O)[C@H](CC)S2)OCO4)cc1)OCC
